What was measured:
P. aeruginosa PA14 = assay: Biofilm formation under dynamic conditions, P. aeruginosa PA14 wild type; format: cell-based, Pseudomonas aeruginosa; conditions: 24 h
[1] = system: ami operon of P. aeruginosa; assay: qRT-PCR of ami operon mRNA; format: cell-based, Pseudomonas aeruginosa; conditions: BNP 10^−6 M; data not shown
P. aeruginosa AmiC [2] = molecular target: T1, P. aeruginosa AmiC (Pseudomonas aeruginosa, UniProt P27017); assay: Microscale thermophoresis binding to recombinant AmiC; conditions: for affinity for / interaction with AmiC, in words: MST, pH 7.5, 25°C
Summary of the method: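 His-tagged codon-optimised AmiC expressed in E. coli Rosetta2(DE3), purified by IMAC and gel filtration, RED-NHS labelled or unlabelled depending on ligand. AmiC at 50 nM final, mixed with 1:1 serial ligand dilutions in 50 mM Tris-HCl pH 7.5, 150 mM NaCl, 10 mM MgCl2, 0.05% Tween 20. After 5 min incubation, read at 25°C (laser 5/30/5 s); three independent pipettings; KD fitted by mass-action equation.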

PA14 ΔamiC strain = assay: Biofilm formation under dynamic conditions, PA14 ΔamiC strain; format: cell-based, Pseudomonas aeruginosa; conditions: BNP 10^−7 M, 24 h, P < 0.05, eight samples from three experiments
P. aeruginosa cAMP = conditions: ref [17]; cited from earlier work
Caenorhabditis elegans = conditions: ref [16]; cited from earlier work
NPR-C receptor = conditions: mammalian cells; ref [25]; cited from earlier work
NPR-A receptor = conditions: mammalian cells; ref [25]; cited from earlier work
[3] = system: membrane of P. aeruginosa; conditions: inducing increased virulence; ref [14]; cited from earlier work
P. aeruginosa MPAO1 = assay: Biofilm formation under static conditions, P. aeruginosa MPAO1; format: cell-based, Pseudomonas aeruginosa; conditions: isatin 10^−5 M alone, 24 h
Summary of the method: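 Uses a GFP-plasmid (pSMC2.1) strain; overnight preculture at 37°C diluted into LB with 400 µg/ml kanamycin. Test compound added at 2 h of subculture from DMSO/water (5/95) stock, final DMSO under 0.2%, DMSO-matched controls. After 3 h more, cells pelleted, resuspended in 0.9% NaCl at OD600 0.1, 2 h static attachment on glass slides, then LB 24 h static at 37°C. PBS-rinsed, heat fixed, CLSM/COMSTAT.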

[4] = endogenous, usual order; ref [52]; cited from earlier work
P. aeruginosa AmiC [5] = molecular target: T1, P. aeruginosa AmiC; conditions: ref [36]; cited from earlier work

T1 sequence (P27017 whole entry): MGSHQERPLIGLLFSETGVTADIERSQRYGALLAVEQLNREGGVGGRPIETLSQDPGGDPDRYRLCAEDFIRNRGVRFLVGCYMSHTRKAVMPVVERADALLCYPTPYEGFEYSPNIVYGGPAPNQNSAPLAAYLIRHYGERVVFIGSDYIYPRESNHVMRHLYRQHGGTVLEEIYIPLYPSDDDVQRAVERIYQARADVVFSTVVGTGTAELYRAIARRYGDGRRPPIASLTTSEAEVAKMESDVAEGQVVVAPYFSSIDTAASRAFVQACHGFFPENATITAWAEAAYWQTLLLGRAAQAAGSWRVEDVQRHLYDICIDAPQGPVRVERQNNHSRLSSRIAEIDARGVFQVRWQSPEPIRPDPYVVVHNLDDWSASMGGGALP

brain natriuretic peptide [BNP]
change of biofilm average thickness (P. aeruginosa PA14; 10^−6 M, PA14, dynamic (flow cell), LB, 37°C, vs control, P < 0.001): −76.0 ± 4.8%
change of biofilm volume (P. aeruginosa PA14; 10^−6 M, PA14, dynamic (flow cell), LB, 37°C, vs control, P < 0.001, CNP: ten samples from six experiments, BNP: six samples from two experiments): −80.3% ± 4.4%
number and mean size of mushroom-like structures in the biofilm (P. aeruginosa PA14; 10^−6 M, PA14, dynamic, confocal microscopy): reduction of the number and mean size of mushroom-like structures
change of biofilm formation (P. aeruginosa PA14; BNP 10^−7 M, PA14 wild type, dynamic, P < 0.001, nine samples from three experiments): −75.1% ± 9.9%
whole ami operon transcriptional activity [1]: no significant effect
affinity for / interaction with AmiC, in words (P. aeruginosa AmiC [2]): no affinity for AmiC
change of biofilm formation in ΔamiC mutant (PA14 ΔamiC strain): −70.8% ± 12.1%
intrabacterial cAMP (P. aeruginosa cAMP): did not modify intrabacterial cAMP levels
effect on P. aeruginosa virulence for Caenorhabditis elegans (Caenorhabditis elegans): without effect
affinity for NPR-C (NPR-C receptor): weak affinity
affinity for NPR-A (NPR-A receptor): strongly binds

dynorphin
crossing of the membrane of P. aeruginosa [3]: able to freely cross the membrane

O=C1Nc2ccccc2C1=O [isatin, indole-2,3-dione]
effect of isatin alone on organization of the biofilm (P. aeruginosa MPAO1): more irregular, with the presence of large water channels
effect of isatin alone on biomass and thickness of the biofilm (P. aeruginosa MPAO1; two independent experiments): limited and nonsignificant increase
Kd (P. aeruginosa AmiC [2]): 600 ± 200 µM
normal blood isatin concentration [4]: 0.3 to 1.3 µM

CC(N)=O [acetamide]
effect of acetamide on ami operon transcription via AmiC (P. aeruginosa AmiC [5]): triggering the transcription of the whole ami operon

B1: osteocrin: specific NPR-C agonist, synthesized by J. Leprince (peptide, UniProt P61366 28-133, looked up)
Osteocrin: VDVTTTEAFDSGVIDVQSTPTVREEKSATDLTAKLLLLDELVSLENDVIETKKKRSFSGFGSPLDRLSAGSVDHKGKQRKVVDHPKRRFGIPMDRIGRNRLSNSRG
modifications: Osteocrin
affinity for / interaction with AmiC, in words (P. aeruginosa AmiC [2]): very strong interaction

— PMC4550695 (mBio, 2015)
